ChEMBL document CHEMBL1828528, “Acyclic nucleoside thiophosphonates as potent inhibitors of HIV and HBV replication” (Eur J Med Chem, 2011)
Active and inactive are the calls of the source. The calls are words filed in the database; no cut-off is given here.

Key:
[1] = test system: Human immunodeficiency virus 1; assay: Antiviral activity against 6250 TCID50 wild type HIV1 LAI infected in human H9 cells assessed as reduction in viral replication measured on day 7 post infection by reverse transcriptase activity; type: functional, organism-based; conditions: Human immunodeficiency virus 1, LAI, H9, 168 h
In short: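 H9 cells in RPMI-1640/10% FCS given graded compound concentrations, then infected with a high inoculum of 6250 TCID50 HIV-1 LAI. Supernatant reverse transcriptase activity measured on day 7 post infection. EC50 taken as the concentration giving 50% reduction of viral replication.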

[2] = test system: Human immunodeficiency virus 1; assay: Antiviral activity against HIV1 clade A isolate 4113 infected in human H9 cells assessed as inhibition of viral replication; type: functional, organism-based; conditions: Human immunodeficiency virus 1, clade A isolate 4113, H9
In short: (§1)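 H9 cells infected with HIV-1 clinical isolates of clades A, B, C, D, A/E, F and G, in the presence of graded compound concentrations. EC50 is the concentration reducing viral replication by 50%.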

[3] = test system: Human alphaherpesvirus 1; assay: Antiviral activity against Herpes simplex virus type 1 KOS infected in HEL cells assessed as inhibition of virus-induced cytopathic effect; type: functional, organism-based; conditions: Human alphaherpesvirus 1, KOS
In short: (§2)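 Confluent HEL cell monolayers inoculated with 100 CCID50 of virus. Compounds added after a 1–2 h adsorption period. Virus-induced cytopathic effect scored microscopically at 3 days post infection as % of untreated controls. EC50 derived from graphical plots.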

[4] = test system: Vero; assay: Cytotoxicity against african green monkey Vero cells up to 200 uM; type: cell-based; conditions: chlorocebus sabaeus
In short: (§3)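 Uninfected confluent Vero, CrFK, HEL or HeLa cultures incubated with serial compound dilutions (up to 200 μM) for the same period as the antiviral assays. Minimal toxic concentration is the lowest giving microscopically detectable alteration of cell morphology.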

[5] = Cytotoxicity against […]-activated human PBMC on day 7 by MTT assay; type: cell-based
In short: (§4)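 Uninfected PHA-P-activated PBMC and H9 cells exposed to graded compound concentrations. Viability by MTT on day 7. CC50 from quadratic fit of % viability against concentration; triplicates.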

[6] = test system: Human immunodeficiency virus 1; assay: Antiviral activity against HIV1 clade A/E isolate 2165 infected in human H9 cells assessed as inhibition of viral replication; type: functional, organism-based; conditions: Human immunodeficiency virus 1, clade A/E isolate 2165, H9; in short: as §1
[7] = Cytotoxicity against feline kidney CRFK cells up to 200 uM; type: cell-based, Felis catus; conditions: cat; in short: as §3
[8] = test system: Human immunodeficiency virus 1; assay: Antiviral activity against HIV1 clade B isolate 2101 infected in human H9 cells assessed as inhibition of viral replication; type: functional, organism-based; conditions: Human immunodeficiency virus 1, clade B isolate 2101, H9; in short: as §1
[9] = test system: Sindbis virus; assay: Antiviral activity against Sindbis virus infected in african green monkey Vero cells assessed as inhibition of virus-induced cytopathic effect up to 200 uM measured on day 3 post infection by microscopic analysis; type: functional, organism-based
In short: (§5)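 Confluent Vero cell monolayers inoculated with 100 CCID50 of virus. Compound added after 1–2 h adsorption, tested up to 200 μM. Microscopic CPE scoring on day 3 post infection versus untreated controls.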

[10] = test system: Human immunodeficiency virus 1; assay: Antiviral activity against HIV1 clade C isolate 4110 infected in human H9 cells assessed as inhibition of viral replication; type: functional, organism-based; conditions: Human immunodeficiency virus 1, clade C isolate 4110, H9; in short: as §1
[11] = Stability of compound in presence of CEM-SS cell extract assessed as compound degradation after 24 hrs by HPLC analysis; type: physicochemical; conditions: human, read-out: Activity
In short: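 Compound diluted to 0.1 mM final in one of two media and incubated at 37 °C: RPMI-1640 with 10% heat-inactivated FCS, or CEM-SS cell extract (soluble proteins 3 mg/mL in 10 mM Tris-HCl pH 7.4, 140 mM KCl). Aliquots were taken over time, frozen at −80 °C, then run on C18 reverse-phase HPLC with on-line filtration, TEAB/acetonitrile gradient and 260 nm detection. Degradation products were identified by co-injection.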

[12] = test system: Coxsackievirus B4; assay: Antiviral activity against Coxsackie virus B4 infected in HeLa cells assessed as inhibition of virus-induced cytopathic effect up to 200 uM measured on day 3 post infection by microscopic analysis; type: functional, organism-based
In short: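 HeLa monolayers at confluency infected with 100 CCID50 of virus. Compound dilutions up to 200 μM added after 1–2 h adsorption. Cytopathic effect recorded microscopically on day 3 relative to untreated controls.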

[13] = test system: Punta Toro virus; assay: Antiviral activity against Punta Toro virus infected in african green monkey Vero assessed as inhibition of virus-induced cytopathic effect cells up to 200 uM measured on day 3 post infection by microscopic analysis; type: functional, organism-based; in short: as §5
[14] = test system: Mammalian orthoreovirus 1; assay: Antiviral activity against Reovirus 1 infected in african green monkey Vero cells assessed as inhibition of virus-induced cytopathic effect up to 200 uM measured on day 3 post infection by microscopic analysis; type: functional, organism-based; in short: as §5
[15] = test system: Human alphaherpesvirus 2; assay: Antiviral activity against Herpes simplex virus type 2 G infected in HEL cells assessed as inhibition of virus-induced cytopathic effect; type: functional, organism-based; conditions: Human alphaherpesvirus 2, strain G; in short: as §2
[16] = test system: Human respirovirus 3; assay: Antiviral activity against Parainfluenza virus 3 infected in african green monkey Vero cells assessed as inhibition of virus-induced cytopathic effect up to 200 uM measured on day 3 post infection by microscopic analysis; type: functional, organism-based; in short: as §5
[17] = test system: Influenza B virus; assay: Antiviral activity against influenza B virus; type: functional, organism-based
[18] = Cytotoxicity against human HuH7 cells; type: cell-based; conditions: Huh-7 cells
[19] = Cytotoxicity against human HepAD38 cells; type: cell-based
[20] = test system: Human immunodeficiency virus 1; assay: Antiviral activity against HIV1 clade D isolate 1649 infected in human H9 cells assessed as inhibition of viral replication; type: functional, organism-based; conditions: Human immunodeficiency virus 1, clade D isolate 1649, H9; in short: as §1
[21] = test system: Human immunodeficiency virus 1; assay: Antiviral activity against HIV1 clade C isolate 2914 infected in human H9 cells assessed as inhibition of viral replication; type: functional, organism-based; conditions: Human immunodeficiency virus 1, clade C isolate 2914, H9; in short: as §1
[22] = test system: Human immunodeficiency virus 1; assay: Antiviral activity against 100 TCID50 wild-type Human immunodeficiency virus 1 3B infected in CEM cells assessed as inhibition of syncytia formation after 4 days by microscopic analysis; type: functional, organism-based; conditions: CCRF-CEM, 96 h
In short: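 Human CEM cells (~3 × 10^5 cells/cm3) infected with 100 CCID50/mL HIV-1 IIIB and seeded into wells holding compound dilutions. After 4 days at 37 °C, giant-cell (syncytium) formation was scored microscopically. EC50 is the concentration inhibiting syncytia formation by 50%.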

[23] = test system: Human immunodeficiency virus 1; assay: Antiviral activity against HIV1 clade G isolate 3187 infected in human H9 cells assessed as inhibition of viral replication; type: functional, organism-based; conditions: Human immunodeficiency virus 1, clade G isolate 3187, H9; in short: as §1
[24] = test system: Human immunodeficiency virus 2; assay: Antiviral activity against 100 TCID50 wild-type Human immunodeficiency virus type 2 ROD infected in C8166 cells assessed as inhibition of syncytia formation after 4 days by microscopic analysis; type: functional, organism-based; conditions: Human immunodeficiency virus 2, ISOLATE ROD, C8166, 96 h
[25] = test system: HeLa; assay: Cytotoxicity against human HeLa cells up to 200 uM; type: cell-based; in short: as §3
[26] = test system: Human alphaherpesvirus 1; assay: Antiviral activity against TK-deficient and ACR-resistant Herpes simplex virus type 1 KOS infected in HEL cells assessed as inhibition of virus-induced cytopathic effect; type: functional, organism-based; conditions: Human alphaherpesvirus 1, KOS; in short: as §2
[27] = Cytotoxicity against […]-activated human H9 cells on day 7 by MTT assay; type: cell-based; in short: as §4

SMILES | EC50 [1] [µM] | EC50 [2] [µM] | EC50 [3] [µM] | Activity [4] | CC50 at 7 day [5] [µM] | EC50 [6] [µM] | Activity [7] | EC50 [8] [µM] | inhibition [9] | EC50 [10] [µM] | metabolised at 24 h [11] [%] | inhibition [12] | inhibition [13] | inhibition [14] | EC50 [15] [µM] | inhibition [16] | Activity [17] | CC50 [18] [µM] | CC50 [19] [µM] | EC50 [20] [µM] | also measured
Nc1ncnc2c1ncn2CCOCP(=O)([O-])[S-].[Na+].[Na+] (centres undefined) | 17 | 1.64 | 40 | Non-toxic | > 30 | 0.3 | Non-toxic | 0.49 | inactive | 0.45 | < 1 | inactive | inactive | inactive | 24 | inactive | inactive | > 150 | > 150 | 2.77 | EC50 [21]: 0.49 µM; EC50 [22]: 16 µM; EC50 [23]: 0.88 µM; EC50 [24]: 23 µM; Activity [25]: Non-toxic; EC50 [26]: 24 µM; CC50 at 7 day [27]: > 30 µM
C[C@H](Cn1cnc2c(N)ncnc21)OCP(=O)([O-])[S-].[Na+].[Na+] (some centres undefined) | 9.7 | 4.49 | 169 | Non-toxic | > 100 | 0.34 | Non-toxic | 0.47 | inactive | 0.54 | < 1 | inactive | inactive | inactive | 48 | inactive | inactive | > 150 | > 150 | 0.71 | EC50 [21]: 0.38 µM; EC50 [22]: 14 µM; EC50 [23]: 0.12 µM; EC50 [24]: 7.9 µM; Activity [25]: Non-toxic; EC50 [26]: 80 µM; CC50 at 7 day [27]: > 100 µM
